From PubChem BioAssay
NPY Y1 blocker – NPY-Y1 (human) receptor antagonism | P25929 | HEK293-CNG Y1 cells, membrane potential fluorescence; NPY at EC95, then isoproterenol | inhibition, % at 3.6 µM | actives 1% (n = 200,000);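 active = inhibition above the campaign mean inhibition of all tested compounds plus 3 SD, cut at about 20% in these data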;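 also: 0% = DMSO wells given NPY plus isoproterenol and 100% = isoproterenol alone without NPY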
Target sequence (P25929 whole entry, looked up): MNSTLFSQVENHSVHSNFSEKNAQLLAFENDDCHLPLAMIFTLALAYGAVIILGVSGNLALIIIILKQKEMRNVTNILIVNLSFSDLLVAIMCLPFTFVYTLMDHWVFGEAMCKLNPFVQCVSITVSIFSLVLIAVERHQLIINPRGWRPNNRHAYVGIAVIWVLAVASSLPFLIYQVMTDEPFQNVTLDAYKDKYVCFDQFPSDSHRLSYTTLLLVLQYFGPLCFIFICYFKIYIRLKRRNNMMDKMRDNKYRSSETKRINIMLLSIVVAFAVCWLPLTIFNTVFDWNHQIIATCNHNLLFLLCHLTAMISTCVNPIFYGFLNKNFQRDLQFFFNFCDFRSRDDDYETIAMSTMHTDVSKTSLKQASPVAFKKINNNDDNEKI
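Material: Y1- and CNG-channel-expressing HEK293 cells / Probe or stimulus: NPY 25 nM then isoproterenol 1 µM plus Ro 20-1724 25 µM / Doses: 3.6 µM single dose, DMSO 0.4% / Schedule: compound incubation 1 h at room temperature, readout 45 min post-stimulation / Signal: membrane potential fluorescence / Benchmarks: isoproterenol-only wells as full block versus NPY-plus-isoproterenol wells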
RAM network inh – inhibitors of the yeast RAM network; S. cerevisiae dse1pr::URA3 reporter, 5-FOA growth OD615, 2 d; analog-sensitive cbk1-as2 kinase mutant strain; inhibition, % at 50 µM; actives 1.8% (n = 190,000); AID 868;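 active = inhibition above a set limit, 3 SD over mean compound inhibition, cut at about 8.4% in these data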;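 also: 0% = DMSO-only wells with no growth and 100% = 10 µM 1-NA-PP1 full growth; inhibition rescues growth on 5-FOA so higher OD means more RAM inhibition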
WT yeast gro inh – growth inhibition of WT yeast, mitochondrial fusion screen; mitochondrial fusion phenotypic screen, WT strain; AID 1362; actives 2.1% (n = 190,000); inhibition, % at 10 µM; in the data active = inhibition above about 58%; tested in S. cerevisiae
NPY Y2 blocker – antagonists of human neuropeptide Y receptor Y2; AID 793; inhibition, % at 2.7 µM; NPY-Y2 expressing cells, antagonist mode; actives 0.99% (n = 140,000); P49146; in the data active = inhibition above about 17%;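 also: 0% = vehicle with agonist challenge and 100% = reference antagonist with challenge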
NPY2 pot ag – human NPY-Y2 potentiation or agonism, primary screen; P49146; cells expressing NPY-Y2, potentiator/agonist read-out; activation, % at 3.6 µM; actives 0.45% (n = 220,000); AID 1359; in the data active = activation above about 27%;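 also: cells stimulated with NPY near EC25 plus isoproterenol at EC100; 0% = vehicle plus submaximal agonist and 100% = vehicle plus saturating agonist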
NPY-Y1 PAM-ag – human NPY-Y1 potentiation or agonism, primary screen | P25929 | NPY-Y1 expressing cells, potentiator/agonist activation | activation, % at 3.6 µM | actives 0.37% (n = 220,000) | AID 1304; in the data active = activation above about 33%, passing the limit was not always enough;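 also: cells stimulated with NPY at EC10 then isoproterenol at EC100; 0% = low agonist plus stimulus and 100% = saturating agonist plus stimulus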
NPY-Y1 antag ct – counter-screen for NPY-Y2 antagonists: human NPY-Y1 antagonism; shares compounds with NPY Y2 blocker; actives 19% (n = 710); cell-based NPY-Y1 antagonism counterscreen; AID 1256; inhibition, % at 3.6 µM; in the data active = inhibition above about 20%;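 also: cells challenged with NPY then isoproterenol with cAMP sensed through a CNG channel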
NPY-Y2 ant conf – human NPY-Y2 antagonism, confirmation. shares compounds with NPY Y2 blocker. HEK293 NPY-Y2 CNG channel, membrane potential fluorescence. inhibition, % at 2.8 µM. actives 32% (n = 710);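 active = mean inhibition of triplicate wells above the hit cutoff set in the primary screen, cut at about 17% in these data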;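 also: 0% = DMSO with NPY challenge and 100% = BIIE0246 high control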
* hit, by the source's call; x = no result given. Compounds with a hit are over-represented: about 4.9% of the library has one in this group of screens.

SMILES	NPY Y1 blocker	RAM network inh	WT yeast gro inh	NPY Y2 blocker	NPY2 pot ag	NPY-Y1 PAM-ag	NPY-Y1 antag ct	NPY-Y2 ant conf
Cc1cc(C(=O)Cn2nnc(-c3ccc(Cl)cc3)n2)c(C)n1CC1CCCO1 (configuration not stated)	14	4	33	20*	-3	-32	17	7
CCN1CCN(C(c2ccccc2)c2nnnn2CCc2ccc(OC)c(OC)c2)CC1 (configuration not stated)	5	0	-3	-2	5	2	x	x
COc1ccc(N(CC(=O)Nc2cccc(N(C)S(C)(=O)=O)c2)S(=O)(=O)c2ccc(C)cc2)cc1	-5	8	5	x	7	9	x	x
O=C(CCNc1cc(Cl)cc(Cl)c1)c1ccco1	1	-1	-9	2	4	20	x	x
Cc1c(C(=O)NCc2ccc3c(c2)OCO3)oc2ccc(Br)cc12	9	7	62*	22*	-24	-30	14	12
COc1ccc(C(C)C)cc1S(=O)(=O)N1CC(C)OC(C)C1 (configuration not stated)	9	1	-5	x	2	5	x	x
Cc1ccc(C(=O)O)cc1Nc1ncnc2sc3c(c12)CCC3	x	x	x	x	-9	6	x	x
CC1(C)CC(=O)C=C(NCc2ccc(Cl)c(Cl)c2)C1	13	0	12	18*	-4	-15	9	7
CCCc1cc(-c2n[nH]c(=S)n2C(C)c2ccccc2)cs1 (configuration not stated)	18	2	64*	20*	-21	-10	15	11
COc1ccc(-n2c(COc3cccc4ccccc34)nnc2SCC#N)cc1	16	6	48	18*	-3	-17	6	6
O=C(Nc1cccc(C(F)(F)F)c1)c1ccc(Cn2cc(Br)cn2)o1	-1	3	4	1	-4	17	x	x
CCOC(=O)n1c(=O)n(C)c2ccc(Br)cc21	2	-1	0	x	-15	10	x	x
CC(Sc1ccc(Cl)cc1)C(=O)Nc1ccccc1-c1ccccc1 (configuration not stated)	18	2	75*	20*	-25	-37	15	25*
Cc1cccc(OCc2nc(C#N)c(NCc3ccc4c(c3)OCO4)o2)c1	12	11*	53	27*	-23	-32	15	13
Cc1ccc(N(C)S(=O)(=O)c2cccc(C(=O)Nc3nc4ccccc4[nH]3)c2)cc1	10	7	30	23*	-17	-2	42*	20*
CCOC(=O)CSc1nnc(CNc2ccc(Cl)cc2)n1-c1ccccc1	2	1	-2	4	18	26	x	x
Cc1cc(C)c(NC(=O)COC(=O)CSc2ccc(Br)cc2C)c(C)c1	6	8	-7	18*	1	3	6	7
C/C(=C\C(=O)c1ccc(Br)cc1)NCc1ccc(C)cc1	11	2	31	21*	-4	3	8	10
COc1cccc(C2C(C(N)=O)=C(C)Nc3nc(-c4ccccc4Cl)nn32)c1 (configuration not stated)	-3	-1	8	20*	11	6	-2	1
COc1ccc(/C=C/C(=O)c2ccc(O)cc2)cc1	1	0	5	x	-9	5	x	x
COc1cc(/C=C2\SC(=Nc3c(C)n(C)n(-c4ccccc4)c3=O)NC2=O)ccc1O	20*	5	-14	31*	-6	-28	48*	74*
Cc1ccc(NC(=O)CC2C(=O)NCCN2C(=S)Nc2ccccc2)c(C)c1 (configuration not stated)	-1	0	-8	-2	11	-17	x	x
CC(C)CC(c1nnnn1Cc1ccco1)N1CCN(C2CCCC2)CC1 (configuration not stated)	10	0	7	19*	-21	-27	7	4
CC(c1nnnn1C(C)(C)C)N(Cc1cccnc1)Cc1ccccc1Cl (configuration not stated)	2	0	17	5	-6	-1	x	x
COc1cc(/C=C(\C#N)c2ccccn2)ccc1OCc1ccccc1	1	6	-1	7	-5	-29	x	x
SMILES	NPY Y1 blocker	RAM network inh	WT yeast gro inh	NPY Y2 blocker	NPY2 pot ag	NPY-Y1 PAM-ag	NPY-Y1 antag ct	NPY-Y2 ant conf
OCC1CCCN(c2nc(CN3CCCCC3)nc3scc(-c4ccccc4)c23)C1 (configuration not stated)	17	-1	-7	23*	4	-21	18	17
Cc1ccc(C(=O)Cn2nnc(-c3cccs3)n2)cc1	x	x	x	x	-16	9	x	x
CCn1c(SCc2ccccc2Cl)nc2nc3c(cc2c1=O)CCCC3	3	-1	45	18*	-2	-52	9	14
O=C1Nc2ccc(Br)cc2C1(O)Cc1ccccn1 (configuration not stated)	6	0	-8	-3	7	2	x	x
CC(=O)OCP(C)(=O)COC(C)=O	6	1	-6	5	3	-4	x	x
CN(C)CCCn1c(SCC(=O)N2c3ccccc3Sc3ccccc32)nc2ccccc2c1=O	15	1	80	39*	-21	-71	43*	77*
CC12CCC(C/C1=N\N=C1\NC(=O)/C(=C\c3ccc(Cl)cc3)S1)C2(C)C (configuration not stated)	4	3	28	37*	6	0	44*	55*
CCC(=O)Oc1ccc2c(c1)O/C(=C\c1ccco1)C2=O	x	x	x	x	12	12	x	x
Cc1ccc(N(C(C)C(=O)Nc2cccc(N(C)S(C)(=O)=O)c2)S(C)(=O)=O)cc1 (configuration not stated)	3	-1	4	x	13	-1	x	x
O=C(Cc1ccc2c(c1)CCCC2)Nc1ccc2ccccc2c1	18	5	-2	18*	-14	-11	11	13
CN(C)C=NC(=O)c1cc(C(=O)c2ccc(C(C)(C)C)cc2)c[nH]1	2	4	1	x	-4	-4	x	x
CC1(C)Cc2ccccc2-c2nnc(SCc3ccccc3)n21	10	4	9	17*	-8	-40	6	3
CCOc1ccc(C(=O)NC(=S)Nc2ccc(N3CCCCC3)cc2)cc1[N+](=O)[O-]	-1	1	28	29*	-7	-12	78*	91*
COc1cccc(-c2nnc3sc(-c4ccc(C)cc4)nn23)c1	1	1	9	26*	0	9	15	8
Cc1ccc(C)c(NS(=O)(=O)c2cc(C(=O)Nc3ccccc3-c3ccccc3)ccc2Cl)c1	1	8	30	69*	-33	3	2	103*
Cc1oc(-c2cccc(Cl)c2)nc1CSc1nc2c(c(=O)[nH]1)CCC2	-1	3	19	1	2	1	x	x
CC(C)n1c(C(=O)OCC(=O)NCc2ccc3c(c2)OCO3)cc2sccc21	6	3	31	22*	-3	-28	8	8
CC1=CC2=NC(=O)/C(=C\c3cccn3CCOc3cc(C)cc(C)c3)C(=N)N2O1	6	6	40	2	-6	1	x	x
